pIC50: −log10 of the molar value.
What was measured:
C6 = assay: Neuroprotective activity in rat C6 cells assessed as NGF secretion at 20 uM after 24 hrs by ELISA relative to control; type: functional
Procedure, shortened: (§1)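 C6 cells seeded at 1 × 10^5 cells/well; after 1 d switched to serum-free DMEM with 20 μM compound for 24 h. NGF in conditioned medium measured by ELISA as percent of untreated control (100%); viability by MTT as percent. 6-shogaol as positive control.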

[1] = Cytotoxicity against rat C6 cells assessed as cell viability at 20 uM after 24 hrs by MTT assay relative to control; type: cell-based; details: read-out: Activity; procedure, shortened: as §1
BT-549 = assay: Cytotoxicity against human BT549 cells after 48 hrs by SRB assay; type: functional, cell-based; details: BT-549, 48 h
Procedure, shortened: (§2)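 Quantitative staining of cellular protein with sulforhodamine B across human tumour lines A549, SK-OV-3, SK-MEL-2 and Bt549; IC50 derived. Etoposide served as positive control.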

SK-OV-3 = assay: Cytotoxicity against human SKOV3 cells after 48 hrs by SRB assay; type: functional, cell-based; details: SK-OV-3, 48 h; procedure, shortened: as §2
BV-2 = assay: Antiinflammatory activity in mouse BV2 cells assessed as inhibition of LPS-induced nitrite production after 24 hrs by Griess assay; type: functional, cell-based; details: BV-2, 24 h
Procedure, shortened: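 BV-2 microglia seeded at 4 × 10^4 cells/well, exposed to graded doses of compounds with LPS stimulation. Nitrite quantified against a sodium nitrite standard curve; IC50 taken as the concentration giving 50% inhibition of NO production. L-NMMA as positive control. Mean ± SD of three independent experiments.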

[2] = Cytotoxicity against mouse BV2 cells assessed as cell viability at 20 uM after 24 hrs by MTT assay relative to control; type: cell-based, BV-2; details: read-out: Activity
Procedure, shortened: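 BV-2 cells seeded at 4 × 10^4 cells/well, treated with 20 μM compound; viability read by MTT and expressed as percent. Mean ± SD of three independent experiments.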

A549 = assay: Cytotoxicity against human A549 cells after 48 hrs by SRB assay; type: functional, cell-based; details: A549, 48 h; procedure, shortened: as §2
SK-MEL-2 = assay: Cytotoxicity against human SK-MEL-2 cells after 48 hrs by SRB assay; type: functional, cell-based; details: SK-MEL-2, 48 h; procedure, shortened: as §2

Compound	Activity (C6) [%]	viability at 24 h, 20 µM [1] [%]	pIC50 (BT-549)	pIC50 (SK-OV-3)	pIC50 (BV-2)	viability at 24 h, 20 µM [2] [%]	pIC50 (A549)	pIC50 (SK-MEL-2)
O=C1c2c(O)cc(O)cc2O[C@]2(c3ccc(O)cc3)O[C@]12c1c(O)cc(O)c2c(=O)c(O[C@@H]3O[C@H](CO)[C@@H](O)[C@H](O)[C@H]3O)c(-c3ccc(O)cc3)oc12	90.12	107	< 5.00	< 5.00	4.25	104	< 5.00	< 5.00
C[C@@H]1O[C@@H](O[C@H]2[C@H](Oc3c(-c4ccc(O)cc4)oc4cc(O)cc(O)c4c3=O)O[C@H](CO)[C@@H](O)[C@@H]2O)[C@H](O)[C@H](O)[C@H]1O	123.31	102	< 5.00	< 5.00	4.50	103	< 5.00	< 5.00
O=C1c2c(O)cc(O)cc2O[C@@]2(c3ccc(O)cc3)O[C@@]12c1c(O)cc(O)c2c(=O)c(O[C@@H]3O[C@H](CO)[C@@H](O)[C@H](O)[C@H]3O)c(-c3ccc(O)cc3)oc12	121.42	113	< 5.00	< 5.00	4.48	110	< 5.00	< 5.00
C[C@@H]1O[C@@H](OC[C@H]2O[C@@H](Oc3c(-c4ccc(O)cc4)oc4c([C@@]56O[C@]5(c5ccc(O)cc5)Oc5cc(O)cc(O)c5C6=O)c(O)cc(O)c4c3=O)[C@H](O)[C@@H](O)[C@@H]2O)[C@H](O)[C@H](O)[C@H]1O	88.36	102	< 5.00	< 5.00	4.41	99.9	< 5.00	< 5.00
C[C@@H]1O[C@@H](OC[C@H]2O[C@@H](Oc3c(-c4ccc(O)cc4)oc4c([C@]56O[C@@]5(c5ccc(O)cc5)Oc5cc(O)cc(O)c5C6=O)c(O)cc(O)c4c3=O)[C@H](O)[C@@H](O)[C@@H]2O)[C@H](O)[C@H](O)[C@H]1O	74.27	109	< 5.00	< 5.00	4.51	100	< 5.00	< 5.00
C[C@@H]1O[C@@H](OC[C@H]2O[C@@H](Oc3c(-c4ccc(O)c(O)c4)oc4cc(O)cc(O)c4c3=O)[C@H](O)[C@@H](O)[C@@H]2O)[C@H](O)[C@H](O)[C@H]1O [RUTIN]	108.27	113	< 5.00	< 5.00	4.61	99.2	< 5.00	< 5.00
O=c1c(O[C@@H]2O[C@H](CO)[C@@H](O)[C@@H](O)[C@H]2O)c(-c2ccc(O)cc2)oc2cc(O)cc(O)c12	83.79	105	< 5.00	< 5.00	4.10	97.5	< 5.00	< 5.00
O=c1c(O)c(-c2ccc(O)c(O)c2)oc2cc(O)cc(O)c12 [QUERCETIN]	118.77	103	< 5.00	< 5.00	4.72	101	< 5.00	< 5.00
COc1cc([C@@H]2c3cc4c(cc3[C@@H](O[C@@H]3O[C@@H]5CO[C@@H](C)O[C@H]5[C@H](O)[C@H]3O)[C@H]3COC(=O)[C@H]23)OCO4)cc(OC)c1O [ETOPOSIDE]	–	–	5.91	5.71	–	–	6.04	5.96
CNC(=N)NCCC[C@H](N)C(=O)O [TILARGININE]	–	–	–	–	4.67	120	–	–
CCCCC/C=C/C(=O)CCc1ccc(O)c(OC)c1 [SHOGAOL]	143.74	104	–	–	–	–	–	–
O=c1c(O[C@@H]2O[C@H](CO)[C@@H](O)[C@H](O)[C@H]2O)c(-c2ccc(O)c(O)c2)oc2cc(O)cc(O)c12 [ISOQUERCETIN]	98.67	107	< 5.00	< 5.00	4.26	95.6	< 5.00	< 5.00
C[C@@H]1O[C@@H](OC[C@H]2O[C@@H](Oc3c(-c4ccc(O)cc4)oc4cc(O)cc(O)c4c3=O)[C@H](O)[C@@H](O)[C@@H]2O)[C@H](O)[C@H](O)[C@H]1O [NICOTIFLOROSIDE]	97.59	99.6	< 5.00	< 5.00	4.35	97.9	< 5.00	< 5.00
O=c1c(O)c(-c2ccc(O)cc2)oc2cc(O)cc(O)c12 [KAEMPFEROL]	115.98	97.2	< 5.00	< 5.00	5.05	119	< 5.00	< 5.00
O=C1c2c(O)cc(O)cc2O[C@H](c2cc(O)c(O)c(O)c2)[C@H]1O [AMPELOPSIN]	172.04	110	< 5.00	< 5.00	4.49	97	< 5.00	< 5.00
O=c1c(O[C@@H]2O[C@H](CO)[C@@H](O)[C@H](O)[C@H]2O)c(-c2ccc(O)cc2)oc2cc(O)cc(O)c12 [ASTRAGALIN]	114.67	115	< 5.00	< 5.00	4.63	97.5	< 5.00	< 5.00
